# Results published in paper PMC6281781 (Structure (London, England : 1993), 2018).
# Tests used:
# PACSIN3 SH3 domain = experiment: NMR 1H,15N-HSQC chemical shift titration with PACSIN3 SH3 domain; type: binding, chicken; conditions: for affinity for PACSIN3 SH3 domain relative to wildtype (in words): mutations in the TRPV4-PRR, interaction not fully abolished, Fig. S6, Table S1
# In short: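 Chicken PACSIN3 SH3 domain (N-terminal His6) was 15N-labelled in E. coli minimal medium and purified by NiNTA then Superdex75 SEC. It was held at 250 μM in 10 mM Tris pH7, 100 mM NaCl and titrated from concentrated stocks with peptide (wildtype, AAWAA, P128A or P128A/P129L) and/or lipid, with the second ligand added sequentially. HSQC shifts were fitted for KD.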
# [1] = molecular target: chicken PACSIN3 SH3 domain (chicken); experiment: NMR titration
# [2] = molecular target: chicken PACSIN1 SH3 domain (chicken); experiment: NMR titration
Kd [1] [µM],Molecule,affinity for PACSIN3 SH3 domain relative to wildtype (in words) (PACSIN3 SH3 domain),further results
,"CCCCCCCC(=O)OC[C@H](COP(=O)(O)O[C@@H]1[C@H](O)[C@H](O)[C@@H](OP(=O)(O)O)[C@H](OP(=O)(O)O)[C@H]1O)OC(=O)CCCCCCC [PIP2, diC8-PI(4,5)P2, reference compound]",,"interaction with PACSIN3 SH3 domain (in words) (PACSIN3 SH3 domain; PIP2 added to isolated 15N-PACSIN3 SH3, no chemical shift changes in 1H,15N-HSQC): does not interact"
,"P128A/P129L: TRPV4 N-terminal peptide with double mutation P128A/P129L in the PRR (ENKRWRRRVVEKPVAGTKGPAPNALPILKV; left off: His6-SUMO, N-terminal, cleaved)",weakened,
,"P128A: TRPV4 N-terminal peptide with single P128A mutation in the PRR (ENKRWRRRVVEKPVAGTKGPAPNAPPILKV; left off: His6-SUMO, N-terminal, cleaved)",weakened,
74.2,"chicken TRPV4 PIP2 binding domain plus proline rich region peptide (PBD-PRR, residues 105-134) (from UniProt A0A1D5PXA5 105-134)",,
68.6,"chicken TRPV4 proline rich region peptide (PRR, residues 121-134), native sequence (from UniProt A0A1D5PXA5 121-134)",,Kd [2]: 51.6 µM
